Legend:
Renin [1] = target: T1, Renin (Rattus norvegicus, UniProt P08424); test: Inhibitory concentration was measured against plasma renin from rat
T1 sequence (P08424 whole entry): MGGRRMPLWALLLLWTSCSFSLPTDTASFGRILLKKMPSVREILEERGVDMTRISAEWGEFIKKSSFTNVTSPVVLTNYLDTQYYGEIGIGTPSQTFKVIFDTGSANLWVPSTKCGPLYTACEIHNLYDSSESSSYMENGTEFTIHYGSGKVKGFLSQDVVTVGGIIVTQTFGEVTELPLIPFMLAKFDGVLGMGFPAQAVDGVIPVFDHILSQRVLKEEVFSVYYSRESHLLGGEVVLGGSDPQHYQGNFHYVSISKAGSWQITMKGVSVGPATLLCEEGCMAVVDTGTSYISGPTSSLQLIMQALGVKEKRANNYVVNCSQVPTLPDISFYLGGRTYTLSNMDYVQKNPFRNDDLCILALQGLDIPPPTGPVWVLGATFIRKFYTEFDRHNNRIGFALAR

Renin [2] = target: T2, Renin (Homo sapiens, UniProt P00797); test: Inhibitory concentration against human renin
T2 sequence (P00797 whole entry): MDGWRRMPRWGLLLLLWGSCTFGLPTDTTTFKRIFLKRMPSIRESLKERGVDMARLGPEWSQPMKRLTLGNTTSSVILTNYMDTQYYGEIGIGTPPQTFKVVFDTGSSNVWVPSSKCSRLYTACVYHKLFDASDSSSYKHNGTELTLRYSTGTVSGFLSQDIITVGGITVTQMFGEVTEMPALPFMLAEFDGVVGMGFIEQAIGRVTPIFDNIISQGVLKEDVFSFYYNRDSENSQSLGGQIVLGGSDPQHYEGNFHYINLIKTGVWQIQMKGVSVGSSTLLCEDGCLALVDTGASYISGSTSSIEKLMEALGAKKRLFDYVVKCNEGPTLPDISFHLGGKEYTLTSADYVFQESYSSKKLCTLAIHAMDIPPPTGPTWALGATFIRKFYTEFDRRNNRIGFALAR

Renin [3] = target: T2, Renin; test: Inhibitory concentration was measured against plasma renin from human; assay type: cell-free
Summary of the method: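 Human plasma containing EDTA-2Na (14 mM) and neomycin sulfate (0.3%) was mixed with 0.5 M phosphate buffer pH 7.0, Phe-Ala-Pro and inhibitor in DMSO. Incubation ran 60 min at 37 °C, then angiotensin I generated was quantified by radioimmunoassay. IC50 refers to inhibition of plasma renin activity.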

Renin (Canis familiaris) = test: Inhibitory concentration was measured against plasma renin from dog

Row | Structure (SMILES) | IC50 (Renin [1]) [µM] | IC50 (Renin [2]) [nM] | IC50 (Renin [3]) [nM] | IC50 (Renin (Canis familiaris)) [nM]
1 | COC(=O)C(O)C(CC(C)C)NC(=O)C(Cc1c[nH]cn1)NC(=O)C(CC(=O)N(C)C)Cc1cccc2ccccc12 (stereo not given) | > 100 | 78 | 25 | 640
2 | CC(C)CC(NC(=O)C(Cc1c[nH]cn1)NC(=O)C(CC(=O)N1CCOCC1)Cc1cccc2ccccc12)C(O)C(=O)NC(C)C (stereo not given) | 4.4 | 130 | 130 | 1100
3 | CC(C)CC(NC(=O)C(Cc1cnc[nH]1)NC(=O)C(CC(=O)N1CCOCC1)Cc1cccc2ccccc12)C(O)CC(=O)OC(C)C (stereo not given) | > 100 | 180 | 66 | 350

More lines, now with the values ahead:

Row | IC50 (Renin [1]) [µM] | IC50 (Renin [2]) [nM] | IC50 (Renin [3]) [nM] | IC50 (Renin (Canis familiaris)) [nM] | Structure (SMILES)
4 | > 100 | 78 | 90 | 2100 | COC(=O)C(O)C(CC(C)C)NC(=O)C(Cc1c[nH]cn1)NC(=O)C(CC(=O)NCCc1ccccc1)Cc1cccc2ccccc12 (stereo in doubt)
5 |  | 1300 |  |  | COC(=O)[C@@H](O)C(CC(C)C)NC(=O)C(Cc1c[nH]cn1)NC(=O)C(CC(=O)NCCc1ccccc1)Cc1cccc2ccccc12 (single isomer, unassigned; (+))
6 |  | 31 | 77 |  | COC(=O)[C@H](O)C(CC(C)C)NC(=O)C(Cc1cnc[nH]1)NC(=O)C(CC(=O)NCCc1ccccc1)Cc1cccc2ccccc12 (single isomer, unassigned; (+))
7 |  | > 100000 |  |  | COC(=O)C(O)C(CC(C)C)NC(=O)C(Cc1c[nH]cn1)NC(=O)C(CC(=O)NCCc1ccccc1)Cc1cccc2ccccc12 (stereo in doubt; 12)
